# Laboratory results reported in ChEMBL document CHEMBL4689842, “EUbOPEN Chemogenomics Library wave 1” (2021).
# What was measured:
# U2OS = assay: Multiplex assay against U2OS; type: toxicity, cell-based; conditions: human
# Procedure, shortened: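 Tubulin, mitochondrial-mass and membrane-permeability phenotypes are per cents of healthy-nucleus cells. Cells were gated by CellPathfinder machine learning into Hoechst high-intensity objects or normal cells, normal cells into healthy, pyknosed or fragmented nuclei, and pyknosed cells into mitotic or apoptotic. Before that, live cells stained at seeding with Hoechst33342, BioTracker Green Microtubule Cytoskeleton Dye, MitoTracker Red and Annexin V Alexa Fluor 680 were imaged on a CQ1 microscope at 37°C and 5% CO2 after compound addition.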
# Fibroblast = assay: Incucyte cell viability with human fibroblast; type: toxicity, cell-based; conditions: 10 µM, compound concentration 10 uM; further: filed as whole numbers so only -1 and 0 and 1 occur
# [1] = 12 h, 1 µM, compound concentration 1 uM, replicate 1
# [2] = 12 h, 1 µM, compound concentration 1 uM, replicate 2
# [3] = 12 h, 10 µM, compound concentration 10 uM, replicate 1
# [4] = 12 h, 10 µM, compound concentration 10 uM, replicate 2
# [5] = 24 h, 1 µM, compound concentration 1 uM, replicate 1
# [6] = 24 h, 1 µM, compound concentration 1 uM, replicate 2
# [7] = 24 h, 10 µM, compound concentration 10 uM, replicate 1
# [8] = 24 h, 10 µM, compound concentration 10 uM, replicate 2
# [9] = 48 h, 1 µM, compound concentration 1 uM, replicate 1
# [10] = 48 h, 1 µM, compound concentration 1 uM, replicate 2
# [11] = 48 h, 10 µM, compound concentration 10 uM, replicate 1
# [12] = 48 h, 10 µM, compound concentration 10 uM, replicate 2
smiles,measurement,setting,value
COc1cc2c(NC3CCN(C(C)C)CC3)nc(N3CCC(F)(F)CC3)nc2cc1OCCCN1CCCC1,Population Apoptotic (%),U2OS; [1],44%
same,Population Fragmented Nuclei (%),U2OS; [1],10%
same,Population Healthy Nuclei (%),U2OS; [1],72%
same,Population Hoechst High Intensity Objects (%),U2OS; [1],13%
same,Population Mitochondria Different-Phenotype (%),U2OS; [1],17%
same,Population Mitotic Cells (%),U2OS; [1],55%
same,Population Normal (%),U2OS; [1],86%
same,Population Pyknosed Nuclei (%),U2OS; [1],17%
same,Total Cell Count,U2OS; [1],136
same,Population Apoptotic (%),U2OS; [2],30%
same,Population Fragmented Nuclei (%),U2OS; [2],20%
same,Population Healthy Nuclei (%),U2OS; [2],67%
same,Population Hoechst High Intensity Objects (%),U2OS; [2],5%
same,Population Membrane Permeable-Phenotype (%),U2OS; [2],3%
same,Population Mitochondria Different-Phenotype (%),U2OS; [2],22%
same,Population Mitotic Cells (%),U2OS; [2],70%
same,Population Normal (%),U2OS; [2],94%
same,Population Pyknosed Nuclei (%),U2OS; [2],11%
same,Population Tubulin-Different-Phenotype (%),U2OS; [2],19%
same,Total Cell Count,U2OS; [2],105
same,Population Apoptotic (%),U2OS; [3],68%
same,Population Fragmented Nuclei (%),U2OS; [3],14%
same,Population Healthy Nuclei (%),U2OS; [3],71%
same,Population Hoechst High Intensity Objects (%),U2OS; [3],8%
same,Population Membrane Permeable-Phenotype (%),U2OS; [3],27%
same,Population Mitochondria Different-Phenotype (%),U2OS; [3],98%
same,Population Mitotic Cells (%),U2OS; [3],31%
same,Population Normal (%),U2OS; [3],91%
same,Population Pyknosed Nuclei (%),U2OS; [3],14%
same,Population Tubulin-Different-Phenotype (%),U2OS; [3],100%
same,Total Cell Count,U2OS; [3],181
same,Population Apoptotic (%),U2OS; [4],66%
same,Population Fragmented Nuclei (%),U2OS; [4],11%
same,Population Healthy Nuclei (%),U2OS; [4],76%
same,Population Membrane Permeable-Phenotype (%),U2OS; [4],66%
same,Population Mitochondria Different-Phenotype (%),U2OS; [4],97%
same,Population Mitotic Cells (%),U2OS; [4],33%
same,Population Pyknosed Nuclei (%),U2OS; [4],11%
same,Population Tubulin-Different-Phenotype (%),U2OS; [4],97%
same,Total Cell Count,U2OS; [4],89
same,Population Apoptotic (%),U2OS; [5],31%
same,Population Fragmented Nuclei (%),U2OS; [5],9%
same,Population Healthy Nuclei (%),U2OS; [5],65%
same,Population Hoechst High Intensity Objects (%),U2OS; [5],11%
same,Population Membrane Permeable-Phenotype (%),U2OS; [5],0%
same,Population Mitochondria Different-Phenotype (%),U2OS; [5],8%
same,Population Mitotic Cells (%),U2OS; [5],68%
same,Population Normal (%),U2OS; [5],88%
same,Population Pyknosed Nuclei (%),U2OS; [5],24%
same,Population Tubulin-Different-Phenotype (%),U2OS; [5],9%
same,Total Cell Count,U2OS; [5],157
same,Population Apoptotic (%),U2OS; [6],29%
same,Population Fragmented Nuclei (%),U2OS; [6],14%
same,Population Healthy Nuclei (%),U2OS; [6],68%
same,Population Hoechst High Intensity Objects (%),U2OS; [6],8%
same,Population Membrane Permeable-Phenotype (%),U2OS; [6],2%
same,Population Mitochondria Different-Phenotype (%),U2OS; [6],7%
same,Population Mitotic Cells (%),U2OS; [6],70%
same,Population Normal (%),U2OS; [6],91%
same,Population Pyknosed Nuclei (%),U2OS; [6],16%
same,Population Tubulin-Different-Phenotype (%),U2OS; [6],12%
same,Total Cell Count,U2OS; [6],113
same,Population Apoptotic (%),U2OS; [7],70%
same,Population Fragmented Nuclei (%),U2OS; [7],14%
same,Population Healthy Nuclei (%),U2OS; [7],60%
same,Population Hoechst High Intensity Objects (%),U2OS; [7],6%
same,Population Membrane Permeable-Phenotype (%),U2OS; [7],56%
same,Population Mitochondria Different-Phenotype (%),U2OS; [7],98%
same,Population Mitotic Cells (%),U2OS; [7],30%
same,Population Normal (%),U2OS; [7],93%
same,Population Pyknosed Nuclei (%),U2OS; [7],24%
same,Population Tubulin-Different-Phenotype (%),U2OS; [7],98%
same,Total Cell Count,U2OS; [7],218
same,Population Apoptotic (%),U2OS; [8],90%
same,Population Fragmented Nuclei (%),U2OS; [8],18%
same,Population Healthy Nuclei (%),U2OS; [8],59%
same,Population Hoechst High Intensity Objects (%),U2OS; [8],7%
same,Population Membrane Permeable-Phenotype (%),U2OS; [8],82%
same,Population Mitochondria Different-Phenotype (%),U2OS; [8],100%
same,Population Mitotic Cells (%),U2OS; [8],9%
same,Population Normal (%),U2OS; [8],92%
same,Population Pyknosed Nuclei (%),U2OS; [8],22%
same,Population Tubulin-Different-Phenotype (%),U2OS; [8],96%
same,Total Cell Count,U2OS; [8],112
same,Population Apoptotic (%),U2OS; [9],27%
same,Population Fragmented Nuclei (%),U2OS; [9],11%
same,Population Healthy Nuclei (%),U2OS; [9],64%
same,Population Hoechst High Intensity Objects (%),U2OS; [9],10%
same,Population Mitochondria Different-Phenotype (%),U2OS; [9],4%
same,Population Mitotic Cells (%),U2OS; [9],72%
same,Population Normal (%),U2OS; [9],89%
same,Population Pyknosed Nuclei (%),U2OS; [9],24%
same,Population Tubulin-Different-Phenotype (%),U2OS; [9],15%
same,Total Cell Count,U2OS; [9],194
same,Population Apoptotic (%),U2OS; [10],29%
same,Population Fragmented Nuclei (%),U2OS; [10],8%
same,Population Healthy Nuclei (%),U2OS; [10],78%
same,Population Hoechst High Intensity Objects (%),U2OS; [10],8%
same,Population Membrane Permeable-Phenotype (%),U2OS; [10],2%
same,Population Mitochondria Different-Phenotype (%),U2OS; [10],8%
same,Population Mitotic Cells (%),U2OS; [10],70%
same,Population Normal (%),U2OS; [10],91%
same,Population Pyknosed Nuclei (%),U2OS; [10],12%
same,Population Tubulin-Different-Phenotype (%),U2OS; [10],24%
same,Total Cell Count,U2OS; [10],141
same,Population Apoptotic (%),U2OS; [11],79%
same,Population Fragmented Nuclei (%),U2OS; [11],20%
same,Population Healthy Nuclei (%),U2OS; [11],44%
same,Population Hoechst High Intensity Objects (%),U2OS; [11],11%
same,Population Membrane Permeable-Phenotype (%),U2OS; [11],55%
same,Population Mitochondria Different-Phenotype (%),U2OS; [11],100%
same,Population Mitotic Cells (%),U2OS; [11],20%
same,Population Normal (%),U2OS; [11],88%
same,Population Pyknosed Nuclei (%),U2OS; [11],35%
same,Population Tubulin-Different-Phenotype (%),U2OS; [11],92%
same,Total Cell Count,U2OS; [11],337
same,Population Apoptotic (%),U2OS; [12],92%
same,Population Fragmented Nuclei (%),U2OS; [12],12%
same,Population Healthy Nuclei (%),U2OS; [12],63%
same,Population Hoechst High Intensity Objects (%),U2OS; [12],12%
same,Population Membrane Permeable-Phenotype (%),U2OS; [12],75%
same,Population Mitochondria Different-Phenotype (%),U2OS; [12],97%
same,Population Mitotic Cells (%),U2OS; [12],7%
same,Population Normal (%),U2OS; [12],87%
same,Population Pyknosed Nuclei (%),U2OS; [12],24%
same,Population Tubulin-Different-Phenotype (%),U2OS; [12],88%
same,Total Cell Count,U2OS; [12],149
same,Growth Rate,"Fibroblast; 0 h, replicate number 2, timepoint 0 hours",0
same,Growth Rate,"Fibroblast; 6 h, replicate number 2, timepoint 6 hours",1
same,Growth Rate,"Fibroblast; 12 h, replicate number 1, timepoint 12 hours",1
same,Growth Rate,"Fibroblast; 18 h, replicate number 1, timepoint 18 hours",1
same,Growth Rate,"Fibroblast; 18 h, replicate number 2, timepoint 18 hours",0
same,Growth Rate,"Fibroblast; 24 h, replicate number 1, timepoint 24 hours",1
same,Growth Rate,"Fibroblast; 24 h, replicate number 2, timepoint 24 hours",0
